According to ChEMBL document CHEMBL1139367, “A novel histone acetyltransferase inhibitor modulating Gcn5 network: cyclopentylidene-[4-(4'-chlorophenyl)thiazol-2-yl)hydrazone” (2009):
Activity calls are given as the source filed them. The rule behind the calls is not given here.

How the values were obtained:
[1] = molecular target: Histone acetyltransferase KAT2A (Homo sapiens) (UniProt Q92830); assay: Inhibition of human recombinant Gcn5 assessed as reduction in acetylated histone H3 level at 0.2 mM by Western blot analysis in presence of histone H3
Outline: (§1)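 Tube reaction of human recombinant Gcn5 (50 ng) with 1 mM acetyl-CoA and histone H3 (100 or 200 ng). Buffer: 50 mM Tris-HCl pH 8.0, 0.1 mM EDTA, 50 mM KCl, 1 mM DTT, 5% glycerol. Incubated 1 h at 28 °C with or without compound, then 15% SDS-PAGE and blotting. Blots were probed serially with anti-acetyl-lysine and anti-acetyl-H3 antibodies.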

[2] = molecular target: Histone acetyltransferase KAT2A (Homo sapiens) (UniProt Q92830); assay: Inhibition of human recombinant Gcn5 assessed as reduction in acetylated histone H3 level at 0.2 mM by Western blot analysis; outline: as §1
[3] = molecular target: Histone acetyltransferase KAT2A (Homo sapiens) (UniProt Q92830); assay: Inhibition of human recombinant Gcn5 assessed as reduction in acetylated histone H3 level at 0.8 mM by Western blot analysis in presence of increased concentration of acetyl-CoA
Saccharomyces cerevisiae [4] = assay: Inhibition of histone H3 acetylation at H3-AcK14 site in wild type Saccharomyces cerevisiae S288C at 0.8 mM after 24 hrs at 28 degC by hybridization assay; assay type: functional, organism-based
Outline: (§2)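 Wild-type S288c yeast grown 24 h at 28 °C in YEPD with 1% DMSO, with or without compound added to the medium. Bulk proteins were extracted by an alkaline protocol, run on 15% SDS-PAGE and blotted. Blots were probed for acetylated H3, H4 and H3-K14Ac, with ECL detection. Signals were normalized to Ada2p and quantified densitometrically.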

[5] = molecular target: Histone acetyltransferase KAT2A (Homo sapiens) (UniProt Q92830); assay: Inhibition of human recombinant Gcn5 assessed as reduction in acetylated histone H3 level at 0.8 mM by Western blot analysis; outline: as §1
[6] = molecular target: Histone acetyltransferase KAT2A (Homo sapiens) (UniProt Q92830); assay: Inhibition of human recombinant Gcn5 assessed as reduction in acetylated histone H3 level at 0.8 mM by Western blot analysis in presence of 200 ng histone H3; outline: as §1
Saccharomyces cerevisiae [7] = assay: Growth inhibition of wild type wild type Saccharomyces cerevisiae SB819 at 0.2 to 1 mM after 48 hrs at 28 degC by growth spot assay; assay type: functional, organism-based
Outline: (§3)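 Exponentially growing yeast cells at 0.2 OD/mL were serially diluted 1/5. They were spotted on solid YEPD (2% agar) containing 1% DMSO, with compound added from a 100 mM DMSO stock at increasing concentrations. Plates were incubated at 28 °C. Each mutant was compared with its isogenic wild type (S288c, YMK986 or SB819).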

Saccharomyces cerevisiae [8] = assay: Inhibition of histone H3 acetylation at H3-AcK14 site in Saccharomyces cerevisiae gcn5delta mutant at 0.8 mM after 24 hrs at 28 degC by hybridization assay; assay type: functional, organism-based
Saccharomyces cerevisiae [9] = assay: Growth inhibition of Saccharomyces cerevisiae SB0-deltabr mutant at 0.2 to 1 mM after 48 hrs at 28 degC by growth spot assay; assay type: functional, organism-based; outline: as §3
Saccharomyces cerevisiae [10] = assay: Inhibition of global histone H3 acetylation in Saccharomyces cerevisiae gcn5delta mutant at 0.8 mM after 24 hrs at 28 degC by hybridization assay; assay type: functional, organism-based
Saccharomyces cerevisiae [11] = assay: Growth inhibition of Saccharomyces cerevisiae gcn5delta mutant at 0.2 to 1 mM after 48 hrs at 28 degC by growth spot assay; assay type: functional, organism-based; outline: as §3
Saccharomyces cerevisiae [12] = assay: Decrease in global histone H3 acetylation in wild type Saccharomyces cerevisiae S288C at 0.8 mM after 24 hrs at 28 degC by hybridization assay; assay type: functional; set-up: scale not given: the % may be the effect or the level left; outline: as §2
Saccharomyces cerevisiae [13] = assay: Reduction of global histone H4 acetylation in wild type Saccharomyces cerevisiae S288C at 0.8 mM after 24 hrs at 28 degC by hybridization assay; assay type: functional, organism-based; outline: as §2
Saccharomyces cerevisiae [14] = assay: Growth inhibition of Saccharomyces cerevisiae gcn5E173H mutant at 0.2 to 1 mM after 48 hrs at 28 degC by growth spot assay; assay type: functional, organism-based; outline: as §3

Chain of Histone acetyltransferase KAT2A (Homo sapiens) (Q92830 2-837 limits assumed): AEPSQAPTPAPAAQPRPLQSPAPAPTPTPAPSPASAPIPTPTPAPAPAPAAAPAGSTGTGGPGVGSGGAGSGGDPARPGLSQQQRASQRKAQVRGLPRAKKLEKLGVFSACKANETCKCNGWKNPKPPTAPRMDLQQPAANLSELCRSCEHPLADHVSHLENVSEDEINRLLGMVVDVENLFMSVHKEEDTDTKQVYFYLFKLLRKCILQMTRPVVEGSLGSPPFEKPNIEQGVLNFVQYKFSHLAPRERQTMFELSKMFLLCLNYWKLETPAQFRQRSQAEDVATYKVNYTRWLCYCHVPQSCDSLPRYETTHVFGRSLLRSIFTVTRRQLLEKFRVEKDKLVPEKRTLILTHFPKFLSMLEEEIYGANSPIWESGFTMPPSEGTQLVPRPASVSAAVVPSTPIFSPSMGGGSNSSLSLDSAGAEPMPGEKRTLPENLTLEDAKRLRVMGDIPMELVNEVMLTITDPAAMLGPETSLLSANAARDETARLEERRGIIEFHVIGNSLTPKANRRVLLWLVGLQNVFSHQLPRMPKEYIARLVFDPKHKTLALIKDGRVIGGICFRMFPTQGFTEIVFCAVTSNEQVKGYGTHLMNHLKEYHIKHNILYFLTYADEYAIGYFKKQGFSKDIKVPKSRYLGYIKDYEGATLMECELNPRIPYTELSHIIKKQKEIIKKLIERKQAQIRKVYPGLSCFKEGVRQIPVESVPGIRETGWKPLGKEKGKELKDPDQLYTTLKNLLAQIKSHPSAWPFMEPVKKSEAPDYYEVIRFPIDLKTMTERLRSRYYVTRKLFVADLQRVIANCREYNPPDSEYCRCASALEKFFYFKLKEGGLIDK

Structure (SMILES)	Activity [1]	Activity [2]	Activity [3]	Activity (Saccharomyces cerevisiae [4])	Activity [5]	Activity [6]	Activity (Saccharomyces cerevisiae [7])	Activity (Saccharomyces cerevisiae [8])	Activity (Saccharomyces cerevisiae [9])	Activity (Saccharomyces cerevisiae [10])	Activity (Saccharomyces cerevisiae [11])	Activity (Saccharomyces cerevisiae [12]) [%]	Activity (Saccharomyces cerevisiae [13])	Activity (Saccharomyces cerevisiae [14])
C=CC/C=C\C/C=C\CCCCCCCc1cccc(O)c1C(=O)O	Active	Active												
Clc1ccc(-c2csc(NN=C3CCCC3)n2)cc1			Active	Active	Active	inactive	inactive	Active	inactive	Active	Active	30	inactive	Active
